Experimental data taken from ChEMBL document CHEMBL3751814, “6-Methylpurine derived sugar modified nucleosides: Synthesis and in vivo antitumor activity in D54 tumor expressing M64V-Escherichia coli purine nucleoside phosphorylase” (Eur J Med Chem, 2016).
Calls of active or inactive are those of the source. The calls are words filed in the database; no cut-off is given here.

Legend:
[1] = target: T1, Purine nucleoside phosphorylase (Homo sapiens, UniProt P00491); assay: Prodrug activation assessed as recombinant human PNP-mediated compound cleavage at 100 uM by reverse phase HPLC analysis
T1 sequence (P00491 whole entry): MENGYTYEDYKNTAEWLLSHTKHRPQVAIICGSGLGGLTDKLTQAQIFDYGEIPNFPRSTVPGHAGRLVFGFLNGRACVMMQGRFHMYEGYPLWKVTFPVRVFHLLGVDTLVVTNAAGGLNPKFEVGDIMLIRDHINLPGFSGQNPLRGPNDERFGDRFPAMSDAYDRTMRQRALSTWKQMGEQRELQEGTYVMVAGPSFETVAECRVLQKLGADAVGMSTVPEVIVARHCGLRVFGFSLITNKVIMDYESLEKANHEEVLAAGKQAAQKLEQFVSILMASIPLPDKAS
Procedure, shortened: (§1)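 Cleavage assay: 100 µM substrate in 50 mM potassium phosphate pH 7.4, with enzyme amount adjusted for a linear rate, at 25°C; aliquots at 0, 0.25, 0.5, 1, 2 h, stopped by boiling, filtered. Reverse-phase C-18 HPLC, 50 mM ammonium dihydrogen phosphate pH 4.5 with 1.25–5% acetonitrile, 254 nm detection. Specific activity = nmol product/mg protein/time. Detection limit 1 nmol/mg/hr; mean of at least two experiments.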

[2] = Prodrug activation assessed as Francisella tularensis PNP-mediated compound cleavage at 100 uM by reverse phase HPLC analysis
Procedure, shortened: (§2)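 Reactions held 50 mM potassium phosphate (pH 7.4) and 100 µM substrate at 25°C. Enzyme was titrated to keep cleavage linear: native F. tularensis PNP from crude extract or recombinant E. coli SAH/MTA hydrolase. Samples were taken at 0–2 h and stopped by boiling. Base and nucleoside were resolved by C18 reverse-phase HPLC at 254 nm. Activity is nmol/mg protein/hr, the average of at least two experiments; detection limit is 1 nmol/mg/hr.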

[3] = Prodrug activation assessed as recombinant Escherichia coli PNP-mediated compound cleavage at 100 uM by reverse phase HPLC analysis
Procedure, shortened: as §1, with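 “filtered.” for “filtered. Reverse-phase C-18 HPLC, 50 mM ammonium dihydrogen phosphate pH 4.5 with 1.25–5% acetonitrile, 254 nm detection.”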

[4] = Prodrug activation assessed as recombinant Trichomonas vaginalis PNP-mediated compound cleavage at 100 uM by reverse phase HPLC analysis; procedure, shortened: as §1
[5] = target: Purine nucleoside phosphorylase (Sulfolobus solfataricus (strain ATCC 35092 / DSM 1617 / JCM 11322 /P2), UniProt P50389); assay: Prodrug activation assessed as recombinant Sulfolobus solfataricus MTAP-mediated compound cleavage at 100 uM by reverse phase HPLC analysis; conditions: saccharolobus solfataricus; procedure, shortened: as §1
[6] = Prodrug activation assessed as recombinant Escherichia coli PNP M64V mutant-mediated compound cleavage at 100 uM by reverse phase HPLC analysis
[7] = target: 5'-methylthioadenosine/S-adenosylhomocysteine nucleosidase (Escherichia coli O157:H7, UniProt P0AF14); assay: Prodrug activation assessed as recombinant Escherichia coli SAH/MTA hydrolase-mediated compound cleavage at 100 uM by reverse phase HPLC analysis; procedure, shortened: as §2
[8] = target: T2, S-methyl-5'-thioadenosine phosphorylase (Homo sapiens, UniProt Q13126); assay: Prodrug activation assessed as recombinant human MTAP-mediated compound cleavage at 100 uM by reverse phase HPLC analysis; procedure, shortened: as §1
T2 sequence (Q13126 whole entry): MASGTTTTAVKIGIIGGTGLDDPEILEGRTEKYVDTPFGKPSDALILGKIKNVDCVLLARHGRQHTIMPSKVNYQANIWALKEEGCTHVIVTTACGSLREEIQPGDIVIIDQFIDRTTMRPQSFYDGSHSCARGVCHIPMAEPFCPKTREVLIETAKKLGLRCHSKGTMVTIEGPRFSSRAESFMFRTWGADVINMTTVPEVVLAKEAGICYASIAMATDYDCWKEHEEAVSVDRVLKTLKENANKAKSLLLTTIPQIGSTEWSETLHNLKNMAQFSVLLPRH

[9] = Terminal half life of compound in mouse at 100 mg/kg, ip by reverse phase HPLC analysis; type: ADME, organism-based; conditions: in vivo, read-out: beta t1/2
[10] = Prodrug activation in human D54MG cells expressing Escherichia coli PNP M64V mutant xenografted in nude mouse assessed as Escherichia coli PNP M64V mutant-mediated compound cleavage per mg of tumor tissue at 5-20 mg/kg administered via peritoneal cavity 5 times a day (every 2 hrs) for 3 consecutive days measured on day 17; type: organism-based; conditions: in vivo, ip
Procedure, shortened: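 Tumor extracts were taken from mice bearing D54 xenografts with 10% M64V-PNP-expressing cells, removed at start of treatment (day 17). Cleavage of the prodrug substrate was reported as nmoles cleaved/mg-hr; N = 3.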

D54MG = assay: Antitumor activity against human D54MG cells expressing Escherichia coli PNP M64V mutant xenografted in nude mouse assessed as inhibition of tumor growth at 10 and 20 mg/kg, administered via peritoneal cavity 5 times a day (every 2 hrs) for 3 consecutive days measured on day 17 to 19 after tumor implantation; type: functional, organism-based
Procedure, shortened: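 Xenograft: parental and M64V-PNP-transduced D54MG human glioma cells mixed so 10% express M64V; 2 x 10⁷ total cells injected sc into flanks of nu/nu nude mice. At ~300 mg tumors (day 17), ip dosing 5 times daily (every 2 h) for 3 consecutive days at 5, 10 or 20 mg/kg; 6 mice/group. Tumors measured with calipers twice weekly; weight = length x width²/2; mean and SEM.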

[11] = Antitumor activity against human D54MG cells expressing Escherichia coli PNP M64V mutant xenografted in mouse assessed as time for tumor growth delay at maximum tolerated dose; type: functional
Procedure, shortened: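 Subcutaneous flank xenografts in nude mice (nu/nu) used a 90/10 mix of parental and M64V PNP-transduced D54MG glioma cells (2 x 10⁷ total cells). Starting on day 17, when tumors were about 300 mg, mice received ip doses of 5, 10 or 20 mg/kg five times daily (every 2 h) for 3 days, with 6 mice per group. Calipers were read twice weekly and weight was taken as length x width²/2.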

[12] = Prodrug activation in human D54MG cells expressing Escherichia coli PNP xenografted in nude mouse assessed as Escherichia coli PNP-mediated compound cleavage per mg of tumor tissue; conditions: in vivo
[13] = Antitumor activity against human D54MG cells expressing Escherichia coli PNP xenografted in mouse assessed as time for tumor growth delay at 67 mg/kg; type: functional
[14] = Terminal half life of compound in mouse plasma at 67 mg/kg, ip by reverse phase HPLC analysis; type: ADME, organism-based; conditions: read-out: beta t1/2
[15] = Antitumor activity against human D54MG cells expressing Escherichia coli PNP xenografted in nude mouse assessed as time for tumor growth delay at 33 mg/kg; type: functional

Sequence of 5'-methylthioadenosine/S-adenosylhomocysteine nucleosidase (P0AF14 whole entry): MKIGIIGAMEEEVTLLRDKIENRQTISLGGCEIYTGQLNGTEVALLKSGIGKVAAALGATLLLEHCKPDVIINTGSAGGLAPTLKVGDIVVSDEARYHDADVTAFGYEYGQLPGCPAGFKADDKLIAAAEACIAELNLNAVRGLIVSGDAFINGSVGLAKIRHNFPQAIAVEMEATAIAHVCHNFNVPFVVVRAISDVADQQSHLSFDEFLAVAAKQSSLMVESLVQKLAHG
Sequence of Purine nucleoside phosphorylase (Sulfolobus solfataricus (strain ATCC 35092 / DSM 1617 / JCM 11322 /P2), UniProt P50389) (P50389 whole entry): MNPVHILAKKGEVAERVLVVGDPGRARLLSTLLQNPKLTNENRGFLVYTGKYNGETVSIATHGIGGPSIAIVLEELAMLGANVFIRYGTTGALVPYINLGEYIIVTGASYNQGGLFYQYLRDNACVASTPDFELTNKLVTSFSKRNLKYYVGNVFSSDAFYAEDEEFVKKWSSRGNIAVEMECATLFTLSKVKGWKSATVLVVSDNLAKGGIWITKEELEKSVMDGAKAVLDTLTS

| SMILES | Drug metabolism [1] [nmol/mg/h] | Drug metabolism [2] [nmol/mg/h] | Drug metabolism [3] [nmol/mg/h] | Drug metabolism [4] [nmol/mg/h] | Drug metabolism [5] [nmol/mg/h] | Drug metabolism [6] [nmol/mg/h] | Drug metabolism [7] [nmol/mg/h] | Drug metabolism [8] [nmol/mg/h] | half-life [9] [min] | Drug metabolism [10] [nmol/mg/h] | inhibition (D54MG) | Time [11] [days] | Drug metabolism [12] [nmol/mg/h] | Time [13] [days] | half-life [14] [min] | Time [15] [days] |
| --- | --- | --- | --- | --- | --- | --- | --- | --- | --- | --- | --- | --- | --- | --- | --- | --- |
| OC[C@H]1O[C@@H](n2cnc3c(O)ncnc32)[C@H](O)[C@@H]1O [INOSINE] | 391000 | 2000 | 342000 | 154000 | 84000 | – | – | – | – | – | – | – | – | – | – | – |
| Cc1ncnc2c1ncn2[C@@H]1O[C@H](CO)[C@@H](O)[C@H]1O | 12 | 4800 | 96000 | 155000 | 4000 | 176000 | 290 | – | – | – | – | – | – | – | – | – |
| Nc1ncnc2c1ncn2[C@@H]1O[C@H](CO)[C@@H](O)[C@H]1O [ADENOSINE] | – | 2100 | – | 501000 | 57000 | – | 2100 | 596 | – | – | – | – | – | – | – | – |
| Cc1ncnc2c1ncn2[C@@H]1O[C@@H](CO)[C@@H](O)[C@H]1O | – | 180 | 218 | 10000 | 1400 | 10000 | 36 | < 1 | – | – | – | – | – | – | – | – |
| Cc1ncnc2c1ncn2[C@@H]1O[C@H]([C@H](C)O)[C@@H](O)[C@H]1O | < 1 | 100 | 915 | 8400 | 1500 | 86000 | 51 | 4 | 21 | 365 | Active | >32 | – | – | – | – |
| Cc1ncnc2c1ncn2[C@H]1C[C@H](O)[C@@H](CO)O1 | 35 | 3900 | 528000 | 484000 | 12000 | 593000 | 30 | < 1 | – | – | – | – | 40 | 22 | 14 | 22 |
